Measured values from ChEMBL document CHEMBL4270620, “Synthesis and anti-fibrosis activity study of 14-deoxyandrographolide-19-oic acid and 14-deoxydidehydroandrographolide-19-oic acid derivatives” (Eur J Med Chem, 2018).
The source made the active and inactive calls. The rule behind the calls is not given here.

Assays:
NIH3T3 [1] = assay: Antifibrotic activity against mouse NIH/3T3 cells assessed as inhibition of cell proliferation after 72 hrs by MTT assay; type: functional, cell-based
In short: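 NIH-3T3 seeded at 5000 cells/well in DMEM/F12 with 10% FBS, allowed to attach 24 h, then exposed 72 h to graded compound concentrations. MTT (5 mg/mL stock) added for 2–4 h, formazan dissolved in DMSO, OD read at 490 nm. IC50 from regression equation; three repeats, mean.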

NIH3T3 [2] = assay: (§1) Antifibrotic activity against mouse NIH/3T3 cells assessed as inhibition of TGFbeta1-induced increase in alpha-SMA mRNA level at 500 nM preincubated for 1 hr followed by TGFbeta-1 addition measured after 24 hrs by qRT-PCR method; type: functional, cell-based
In short: (§2)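 NIH-3T3 cells pretreated 1 h with 500 nM compound, then stimulated with rat TGF-β1 5 ng/ml for 24 h. RNA extracted and qPCR run 40 cycles (95 °C 5 s / 60 °C 60 s). Transcripts normalized to GAPDH, fold change by 2^-ΔΔCt. n = 3, means ± SD.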

NIH3T3 [3] = assay: (§3) Antifibrotic activity against mouse NIH/3T3 cells assessed as inhibition of TGFbeta1-induced increase in FN mRNA level at 500 nM preincubated for 1 hr followed by TGFbeta-1 addition measured after 24 hrs by qRT-PCR method; type: functional, cell-based; in short: as §2
NIH3T3 [4] = assay: (§4) Antifibrotic activity against mouse NIH/3T3 cells assessed as inhibition of TGFbeta1-induced increase in COL1A1 mRNA level at 500 nM preincubated for 1 hr followed by TGFbeta-1 addition measured after 24 hrs by qRT-PCR method; type: functional, cell-based; in short: as §2
NIH3T3 [5] = assay: Antifibrotic activity against mouse NIH/3T3 cells assessed as inhibition of alpha-SMA mRNA level at 500 nM measured after 24 hrs by qRT-PCR method; type: functional, cell-based
In short: (§5)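 NIH-3T3 (DMEM/F12, 10% FBS, 37 °C, 5% CO2) given 500 nM compound without TGF-β1 for 24 h. Total RNA extracted; qPCR of α-SMA, FN, COL1A1 run 40 cycles (95 °C 5 s, 60 °C 60 s). Normalized to GAPDH, relative expression by 2^-ΔΔCt. Mean of three experiments ± SD.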

NIH3T3 [6] = assay: Antifibrotic activity against mouse NIH/3T3 cells assessed as inhibition of FN mRNA level at 500 nM measured after 24 hrs by qRT-PCR method; type: functional, cell-based; in short: as §5
NIH3T3 [7] = assay: Antifibrotic activity against mouse NIH/3T3 cells assessed as inhibition of COL1A1 mRNA level at 500 nM measured after 24 hrs by qRT-PCR method; type: functional, cell-based; in short: as §5
[8] = Inhibition of cell proliferation in HUVEC at 10 uM […] by MTT assay relative to control; type: cell-based; details: human, HUVEC cells
In short: (§6)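 MTT test on HUVEC (DMEM/F12, 10% FBS) plated at 5000 cells/well, attached 24 h, then treated at 1, 10, 40 and 80 μM for the period printed as 42 h. MTT (5 mg/mL stock) incubated 2–4 h, formazan dissolved in DMSO, absorbance at 490 nm. Proliferation relative to control; mean of three experiments.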

[9] = Inhibition of cell proliferation in HUVEC at 80 uM after […] by MTT assay relative to control; type: cell-based; details: human, HUVEC cells; in short: as §6
NIH3T3 [10] = assay: as §1, with “protein expression by measuring ratio of alpha-SMA to beta-actin protein” for “mRNA”, “Western blot” for “qRT-PCR”, “method (reference value: 0.87)” for “method”; type: functional
In short: (§7)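 Western blot of NIH-3T3 treated with 500 nM compound plus rat TGF-β1 5 ng/ml for 24 h; PBS as control. RIPA/1% PMSF lysates quantified by BCA, run on 10% SDS-PAGE and blotted to PVDF. Blocked in 5% milk; α-SMA, FN, COL1A1 primaries 1:1000 overnight at 4 °C; HRP secondary 1:5000 for 2 h; ECL. Band intensity relative to β-actin. Three repeats, means ± SD.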

NIH3T3 [11] = assay: as §3, with “protein expression by measuring ratio of FN to beta-actin protein” for “mRNA”, “Western blot” for “qRT-PCR”, “method (reference value: 0.95)” for “method”; type: functional; in short: as §7
NIH3T3 [12] = assay: as §4, with “protein expression by measuring ratio of COL1A1 to beta-actin protein” for “mRNA”, “Western blot” for “qRT-PCR”, “method (reference value: 0.26)” for “method”; type: functional; in short: as §7
[13] = Mus musculus, NIH3T3, 72 h, read-out: IC50

C=C1CC[C@H]2[C@@](C)(CC[C@@H](O)[C@@]2(C)C(=O)OC)[C@@H]1CCC1=CCOC1=O
IC50 (NIH3T3 [1]; [13]): 60.6 µM

C=C1CC[C@@H]2[C@](C)(CO)[C@H](O)CC[C@@]2(C)[C@@H]1CCC1=CCOC1=O [DEOXYANDROGRAPHOLIDE]
IC50 (NIH3T3 [1]; [13]): 176 µM
inhibition (NIH3T3 [2]): Active
inhibition (NIH3T3 [3]): Active
inhibition (NIH3T3 [4]): Active
inhibition (NIH3T3 [5]): Active
inhibition (NIH3T3 [6]): Active
inhibition (NIH3T3 [7]): Active

C=C1CC[C@@H]2[C@](C)(CO)[C@H](O)CC[C@@]2(C)[C@@H]1C/C=C1/C(=O)OC[C@H]1O [ANDROGRAPHOLIDE]
IC50 (NIH3T3 [1]; [13]): 95.3 µM
inhibition at 10 µM [8]: 10.4%
inhibition at 80 µM [9]: 26.4%
inhibition (NIH3T3 [2]): Active
inhibition (NIH3T3 [3]): Active
inhibition (NIH3T3 [4]): Active
inhibition (NIH3T3 [5]): Active
inhibition (NIH3T3 [6]): Active
inhibition (NIH3T3 [7]): Active

C=C1CC[C@H]2[C@@](C)(CC[C@@H](O)[C@@]2(C)C(=O)OC)[C@@H]1/C=C/C1=CCOC1=O
IC50 (NIH3T3 [1]; [13]): 111 µM

C=C1CC[C@H]2[C@@](C)(CC[C@@H](O)[C@@]2(C)C(=O)OCc2ccccc2)[C@@H]1CCC1=CCOC1=O
IC50 (NIH3T3 [1]; [13]): 37.9 µM

C=C1CC[C@H]2[C@@](C)(CC[C@@H](O)[C@@]2(C)C(=O)OCc2ccccc2)[C@@H]1/C=C/C1=CCOC1=O
IC50 (NIH3T3 [1]; [13]): 13.6 µM
inhibition at 10 µM [8]: 9.7%
inhibition at 80 µM [9]: 68.7%
inhibition (NIH3T3 [2]): Active
inhibition (NIH3T3 [3]): Active
inhibition (NIH3T3 [4]): Active
inhibition (NIH3T3 [5]): Active
inhibition (NIH3T3 [6]): Active
inhibition (NIH3T3 [7]): Active
Ratio (NIH3T3 [10]): 0.39
Ratio (NIH3T3 [11]): 0.47
Ratio (NIH3T3 [12]): 0.42

C=C1CC[C@@H]2[C@](C)(CO)[C@H](O)CC[C@@]2(C)[C@@H]1/C=C/C1=CCOC1=O
IC50 (NIH3T3 [1]; [13]): 64.3 µM
inhibition (NIH3T3 [2]): Active
inhibition (NIH3T3 [3]): Active
inhibition (NIH3T3 [4]): Active
inhibition (NIH3T3 [5]): Active
inhibition (NIH3T3 [6]): Active
inhibition (NIH3T3 [7]): Active

C=C1CC[C@H]2[C@@](C)(CC[C@@H](OC(C)=O)[C@@]2(C)C(=O)OCc2ccccc2)[C@@H]1/C=C/C1=CCOC1=O
IC50 (NIH3T3 [1]; [13]): 52.7 µM

C=C1CC[C@H]2[C@@](C)(CC[C@@H](OC(C)=O)[C@@]2(C)C(=O)OCc2ccccn2)[C@@H]1CCC1=CCOC1=O
IC50 (NIH3T3 [1]; [13]): 55.5 µM

C=C1CC[C@H]2[C@@](C)(CC[C@@H](OC(C)=O)[C@@]2(C)C(=O)OC)[C@@H]1/C=C/C1=CCOC1=O
IC50 (NIH3T3 [1]; [13]): 32.2 µM

C=C1CC[C@@H]2[C@](C)(CO)[C@H](O)CC[C@@]2(C)[C@@H]1C/C=C1\C=COC1=O
IC50 (NIH3T3 [1]; nih3t3): Not Active

C=C1CC[C@H]2[C@@](C)(CC[C@@H](OC(C)=O)[C@@]2(C)C(=O)OC)[C@@H]1CCC1=CCOC1=O
IC50 (NIH3T3 [1]; [13]): 80.6 µM

C=C1CC[C@H]2[C@@](C)(CC[C@@H](OC(C)=O)[C@@]2(C)C(=O)OCc2ccccc2)[C@@H]1CCC1=CCOC1=O
IC50 (NIH3T3 [1]; [13]): 12.9 µM
inhibition at 10 µM [8]: 6.6%
inhibition at 80 µM [9]: 55.7%
inhibition (NIH3T3 [2]): Active
inhibition (NIH3T3 [3]): Active
inhibition (NIH3T3 [4]): Active
inhibition (NIH3T3 [5]): Active
inhibition (NIH3T3 [6]): Active
inhibition (NIH3T3 [7]): Active
Ratio (NIH3T3 [10]): 0.4
Ratio (NIH3T3 [11]): 0.46
Ratio (NIH3T3 [12]): 0.38

C=C1CC[C@H]2[C@@](C)(CC[C@@H](OC(C)=O)[C@@]2(C)C(=O)OC)[C@@H]1C/C=C1\C=COC1=O
IC50 (NIH3T3 [1]; [13]): 69.7 µM

C=C1CC[C@H]2[C@@](C)(CC[C@@H](OC(C)=O)[C@@]2(C)C(=O)OCc2ccccn2)[C@@H]1/C=C/C1=CCOC1=O
IC50 (NIH3T3 [1]; [13]): 34.9 µM

C=C1CC[C@H]2[C@@](C)(CC[C@@H](O)[C@@]2(C)C(=O)OCc2ccccn2)[C@@H]1CCC1=CCOC1=O
IC50 (NIH3T3 [1]; [13]): 79.8 µM

C=C1CC[C@H]2[C@@](C)(CC[C@@H](O)[C@@]2(C)C(=O)OC)[C@@H]1C/C=C1\C=COC1=O
IC50 (NIH3T3 [1]; [13]): 177 µM

C=C1CC[C@H]2[C@@](C)(CC[C@@H](O)[C@@]2(C)C(=O)OCc2ccccn2)[C@@H]1/C=C/C1=CCOC1=O
IC50 (NIH3T3 [1]; [13]): 80.2 µM

C=C1CC[C@H]2[C@@](C)(CC[C@@H](O)[C@@]2(C)C(=O)OCc2ccccc2)[C@@H]1C/C=C1\C=COC1=O
IC50 (NIH3T3 [1]; [13]): 177 µM

C=C1CC[C@H]2[C@@](C)(CC[C@@H](OC(C)=O)[C@@]2(C)C(=O)OCc2ccccc2)[C@@H]1C/C=C1\C=COC1=O
IC50 (NIH3T3 [1]; [13]): 78 µM
